# In ChEMBL document CHEMBL1145748, “Nonpeptide alphavbeta3 antagonists. 8. In vitro and in vivo evaluation of a potent alphavbeta3 antagonist for the prevention and treatment of osteoporosis” (J Med Chem, 2003):
# Assays:
# [1] = Half life of compound was determined in dog; type: ADME, organism-based, Canis lupus familiaris; details: in vivo
# How it was run: (§1)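 Dogs given 0.2 mpk iv and 1 mpk po, in water; bioavailability, clearance and half-life taken from the plasma PK profile.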
# [2] = Bioavailability in dog; type: ADME, organism-based, Canis lupus familiaris; details: in vivo; how it was run: as §1
# [3] = Percent binding of compound towards human plasma protein was determined; type: ADME, cell-free
# How it was run: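 Human plasma, diluted, with ultrafiltration in pH 7.4 buffer at room temperature. Solutions analyzed by HPLC; high-throughput format.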
# [4] = Plasma clearance in dog was determined; type: ADME, organism-based, Canis lupus familiaris; how it was run: as §1
# [5] = Partition coefficient (logP); type: physicochemical; details: octanol/water
# How it was run: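 Partitioning between octanol and pH 7.4 buffer.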
# Integrin alpha-V/beta-3 = Integrin alpha-V/beta-3 (Homo sapiens, UniProt P05106+P06756); experiment: Inhibition of alphaV-beta3 integrin binding; type: protein-complex assay
# Sequence of Integrin alpha-V/beta-3 (P05106 27-788 limits assumed): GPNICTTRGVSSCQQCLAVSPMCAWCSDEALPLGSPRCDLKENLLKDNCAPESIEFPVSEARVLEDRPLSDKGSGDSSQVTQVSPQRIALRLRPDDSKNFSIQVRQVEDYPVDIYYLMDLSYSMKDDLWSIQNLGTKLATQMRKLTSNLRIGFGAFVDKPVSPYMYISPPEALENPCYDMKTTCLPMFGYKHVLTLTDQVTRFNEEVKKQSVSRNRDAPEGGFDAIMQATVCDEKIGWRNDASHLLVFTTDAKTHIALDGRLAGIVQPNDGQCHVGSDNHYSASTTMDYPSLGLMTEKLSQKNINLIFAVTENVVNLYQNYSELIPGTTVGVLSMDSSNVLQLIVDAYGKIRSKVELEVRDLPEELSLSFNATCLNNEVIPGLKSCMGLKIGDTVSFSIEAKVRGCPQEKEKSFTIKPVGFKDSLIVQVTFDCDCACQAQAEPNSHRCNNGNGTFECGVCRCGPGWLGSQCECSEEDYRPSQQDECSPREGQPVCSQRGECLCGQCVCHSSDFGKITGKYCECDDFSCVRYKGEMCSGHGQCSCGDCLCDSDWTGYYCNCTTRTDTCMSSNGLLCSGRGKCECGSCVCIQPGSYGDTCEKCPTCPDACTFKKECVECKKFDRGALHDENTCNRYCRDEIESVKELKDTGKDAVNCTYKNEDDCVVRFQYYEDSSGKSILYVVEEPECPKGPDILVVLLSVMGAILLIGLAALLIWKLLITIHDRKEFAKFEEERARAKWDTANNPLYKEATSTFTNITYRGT
# Sequence of Integrin alpha-V/beta-3 (P06756 31-889 limits assumed): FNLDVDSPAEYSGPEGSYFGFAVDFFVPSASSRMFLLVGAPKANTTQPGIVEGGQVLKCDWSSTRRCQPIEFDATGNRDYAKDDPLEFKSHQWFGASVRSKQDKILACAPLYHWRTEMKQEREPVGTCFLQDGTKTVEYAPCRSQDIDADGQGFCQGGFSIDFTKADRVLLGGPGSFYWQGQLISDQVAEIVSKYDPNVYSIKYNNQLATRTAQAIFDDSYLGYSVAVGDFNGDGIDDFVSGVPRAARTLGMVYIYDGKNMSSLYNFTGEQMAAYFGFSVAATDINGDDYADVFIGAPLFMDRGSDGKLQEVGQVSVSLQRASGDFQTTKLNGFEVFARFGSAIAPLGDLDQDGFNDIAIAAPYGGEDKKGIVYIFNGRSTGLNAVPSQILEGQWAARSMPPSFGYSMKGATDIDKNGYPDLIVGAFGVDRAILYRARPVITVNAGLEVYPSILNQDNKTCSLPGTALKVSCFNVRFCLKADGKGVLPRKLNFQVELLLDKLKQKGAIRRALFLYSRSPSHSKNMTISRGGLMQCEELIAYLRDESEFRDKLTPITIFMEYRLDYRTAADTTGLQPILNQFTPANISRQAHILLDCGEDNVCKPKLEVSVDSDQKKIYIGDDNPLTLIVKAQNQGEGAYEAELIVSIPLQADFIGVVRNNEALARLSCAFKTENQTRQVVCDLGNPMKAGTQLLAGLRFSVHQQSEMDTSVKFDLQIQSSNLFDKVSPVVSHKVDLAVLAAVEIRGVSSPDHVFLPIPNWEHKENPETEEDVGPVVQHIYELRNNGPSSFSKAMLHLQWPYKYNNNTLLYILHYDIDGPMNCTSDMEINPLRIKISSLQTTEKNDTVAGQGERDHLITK
# Sequence of Integrin alpha-V/beta-3 (P06756 891-1048 limits assumed): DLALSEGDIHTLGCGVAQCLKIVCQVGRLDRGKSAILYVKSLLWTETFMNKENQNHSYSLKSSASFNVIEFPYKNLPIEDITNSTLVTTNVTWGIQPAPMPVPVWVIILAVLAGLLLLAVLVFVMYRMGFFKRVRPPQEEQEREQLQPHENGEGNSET
# How it was run: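 Scintillation-proximity assay. Displacement of a 125I-labelled iodobenzenesulfonylamino naphthyridine propionic acid radioligand from purified recombinant human αvβ3 is measured.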
# [6] = Half life of compound was determined in rhesus monkey; type: ADME; details: cercopithecidae, in vivo
# [7] = Bioavailability of compound was determined in rhesus monkey; type: ADME, organism-based, Macaca mulatta; details: in vivo
# [8] = Half life of compound was determined in rat; type: ADME, organism-based; details: in vivo
# [9] = Plasma clearance in rhesus monkey was determined; type: ADME, organism-based; details: cercopithecidae
# [10] = Plasma clearance in rat was determined; type: ADME, organism-based
# [11] = Bioavailability in rat; type: ADME, organism-based; details: in vivo
# Rattus norvegicus [12] = species on record: Rattus norvegicus; experiment: Inhibitory effect of 10 mpk compound b.i.d. for 28 days was determined by bone mineral density in ovariectomized female rat; type: functional
# How it was run: (§2)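 Female rats ovariectomized and, within 24 h, dosed orally b.i.d. for 28 days (n = 10/group), with sham and OVX-vehicle groups. BMD measured by DXA at the distal femoral metaphysis and central femur. Result expressed as DFM:central BMD ratio (mean ± SEM).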
# Rattus norvegicus [13] = species on record: Rattus norvegicus; experiment: Inhibitory effect of 30 mpk compound b.i.d. for 28 days was determined by bone mineral density in ovariectomized female rat; type: functional; how it was run: as §2
# Rattus norvegicus [14] = species on record: Rattus norvegicus; experiment: distal femoral metaphysis bone mineral density in young male rat after constant infusion of compound was determined; type: functional
# How it was run: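 Growing male Sprague–Dawley rats (160 g) treated 10 days. Compound at 60 mg/mL in water with <1 equiv 1 N HCl, given by implanted subcutaneous osmotic minipump to a steady-state concentration of 800 nM (n = 15). PK checked in 3 parallel rats. Alendronate control 0.005 mpk sc qd. Right femur excised, stored in 70% ethanol, DFM BMD by DXA.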
# [15] = Selectivity for alphaV-beta3 over alphaV-beta5 integrins; set-up: species or system Homo sapiens
# How it was run: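 αvβ3 binding is measured by SPA displacement of a 125I-iodobenzenesulfonylamino radioligand from purified recombinant human αvβ3. The αvβ5 counterscreen uses the same radioligand displaced from purified recombinant αvβ5 in a similar SPA.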
smiles,measurement,setting,value
O=C(O)C[C@@H](c1ccc2c(c1)OCC2)N1CCN(CCCc2ccc3c(n2)NCCC3)C1=O,half-life,[1],2.7 h
same,bioavailability,[2],75%
same,Plasma protein binding,[3],98%
same,clearance,[4],0.246 L/h/kg
same,logP,[5],0.8
same,IC50,Integrin alpha-V/beta-3,0.1 nM
COc1ccc([C@H](CC(=O)O)N2CCN(CCCc3ccc4c(n3)NCCC4)C2=O)cn1,half-life,[1],3.5 h
same,bioavailability,[2],64%
same,Plasma protein binding,[3],88%
same,half-life,[6],2 h
same,bioavailability,[7],74%
same,half-life,[8],3 h
same,clearance,[9],0.54 L/h/kg
same,clearance,[10],2.82 L/h/kg
same,clearance,[4],0.384 L/h/kg
same,bioavailability,[11],26%
same,logP,[5],0.21
same,DFM:central BMD ratio,Rattus norvegicus [12],0.908
same,DFM:central BMD ratio,Rattus norvegicus [13],0.951
same,BMD,Rattus norvegicus [14],142.2 mg cm**-2
same,IC50,[15],10 nM
same,IC50,Integrin alpha-V/beta-3,0.08 nM
O=C(O)C[C@@H](c1cccnc1)N1CCN(CCCc2ccc3c(n2)NCCC3)C1=O,half-life,[1],0.9 h
same,bioavailability,[2],10%
same,Plasma protein binding,[3],61%
same,clearance,[4],4.2 L/h/kg
same,logP,[5],-0.55
same,IC50,Integrin alpha-V/beta-3,0.25 nM
COc1ccc([C@H](CC(=O)O)N2CCN(CCCc3ccc4c(n3)NC(=O)CC4)C2=O)cn1,IC50,Integrin alpha-V/beta-3,141 nM
COc1ccc([C@H](CC(=O)O)N2CCN(CCCc3ccc4c(n3)NC(O)CC4)C2=O)cn1 (some centres not stated),IC50,Integrin alpha-V/beta-3,0.4 nM
COc1ccc([C@H](CC(=O)O)N2CCN(CCCc3ccc4c(n3)NCCC4)C2=O)cc1F,half-life,[1],2.6 h
same,bioavailability,[2],94%
same,Plasma protein binding,[3],95%
same,clearance,[4],0.306 L/h/kg
same,logP,[5],0.82
same,IC50,Integrin alpha-V/beta-3,0.35 nM
COc1ccc([C@H](CC(=O)O)N2CCN(CCC(=O)c3ccc4c(n3)NCCC4)C2=O)cn1,IC50,Integrin alpha-V/beta-3,3 nM
